Experimental data as given in ChEMBL document CHEMBL1122366, “Potential antiatherosclerotic agents. 3. Substituted benzoic and non benzoic acid analogues of cetaben” (1983).

Experiments:
[1] = target: T1, Sterol O-acyltransferase 1 (Rattus norvegicus) (UniProt O70536); assay: In vitro inhibition of acyl coenzyme A:cholesterol acyltransferase; set-up: concentration or dose not given beside the values; conditions: concentration not given here
T1 sequence (whole entry): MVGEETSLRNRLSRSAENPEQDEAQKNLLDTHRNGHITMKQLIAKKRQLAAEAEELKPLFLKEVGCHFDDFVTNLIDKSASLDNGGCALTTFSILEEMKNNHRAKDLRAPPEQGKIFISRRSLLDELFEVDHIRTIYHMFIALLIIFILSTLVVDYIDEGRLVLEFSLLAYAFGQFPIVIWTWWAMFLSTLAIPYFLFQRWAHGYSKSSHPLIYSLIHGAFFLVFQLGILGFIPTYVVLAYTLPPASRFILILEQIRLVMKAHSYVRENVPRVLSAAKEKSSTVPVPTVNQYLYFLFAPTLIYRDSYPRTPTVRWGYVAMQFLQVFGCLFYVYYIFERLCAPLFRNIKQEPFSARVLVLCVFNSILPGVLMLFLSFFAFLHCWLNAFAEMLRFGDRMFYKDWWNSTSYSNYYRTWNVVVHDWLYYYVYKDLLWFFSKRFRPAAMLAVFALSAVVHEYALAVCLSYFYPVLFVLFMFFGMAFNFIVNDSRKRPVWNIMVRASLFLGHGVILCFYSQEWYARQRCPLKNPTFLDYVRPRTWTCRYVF
Procedure, shortened: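 Enzyme fatty acyl-CoA:cholesterol acyltransferase (ACAT), assayed in vitro at a single drug concentration of 5.2 μg/mL. The value is the mean percent inhibition of enzyme activity.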

Rattus norvegicus [2] = assay: In vivo triglyceride lowering activity dosed at 0.10 % of the diet.; type: functional
Procedure, shortened: (§1)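 Normal rats were dosed in the diet. Serum sterol and triglyceride levels were measured and expressed as the mean percent of control values. Significance versus control was reported at p < 0.05, 0.01 and 0.001.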

Rattus norvegicus [3] = assay: In vivo sterol lowering activity at dose of 0.10 % of the diet; type: functional; procedure, shortened: as §1
Rattus norvegicus [4] = assay: In vivo sterol lowering activity when dosed as 0.01 % of the diet; type: functional; procedure, shortened: as §1
Rattus norvegicus [5] = assay: In vivo sterol lowering activity when dosed as 0.03 % of the diet; type: functional; procedure, shortened: as §1
Rattus norvegicus [6] = assay: In vivo triglyceride lowering activity when dosed at 0.03 % of the diet; type: functional; procedure, shortened: as §1

Row | inhibition [1] [%] | SMILES | serum triglyceride, percent of control (Rattus norvegicus [2]) [%] | serum sterol level, percent of control (Rattus norvegicus [3]) [%] | serum sterol level, % of control (Rattus norvegicus [4]) [%] | serum sterol level, percent of control (Rattus norvegicus [5]) [%] | serum triglyceride level, percent of control (Rattus norvegicus [6]) [%]
1 | 6 | CCCCCCCCCCCCCCCCNc1cc(C(=O)OC)cc(C(=O)OC)c1 | 86 | 108 |  |  | 
2 | < 40 | C=CCOC(=O)c1ccc(NCCCCCCCCCCCCCCCC)cc1 | <70 | <81 | 94 | 103 | <60
3 | 78 | CCCCCCCCCCCCCCCCNc1ccc(-c2nn[nH]n2)cc1 | 91 | 89 |  |  | 
4 | < 41 | CCCCCCCCCCCCCCCCNc1csc(C#N)c1 | 99 | 92 |  |  | 
5 | < 33 | CCCCCCCCCCCCCCCCNc1ccc(C(C)O)cc1 (configuration not stated) | 93 | 93 |  |  | 
6 | 49 | CCCCCCCCCCCCCCCCNc1ccc(C(=O)O)c(O)c1 | <57 | 108 |  |  | 

The remaining lines, values behind:

Row | SMILES | inhibition [1] [%] | serum triglyceride, percent of control (Rattus norvegicus [2]) [%] | serum sterol level, percent of control (Rattus norvegicus [3]) [%] | serum sterol level, % of control (Rattus norvegicus [4]) [%] | serum sterol level, percent of control (Rattus norvegicus [5]) [%] | serum triglyceride level, percent of control (Rattus norvegicus [6]) [%]
7 | CCCCCCCCCCCCCCCCNc1ccc(C(=O)OCC(O)COC)cc1 (configuration not stated) | 0 | <65 | <77 |  |  | 
8 | CCCCCCCCCCCCCCNc1ccc(C(=O)OCC(O)CO)cc1 (configuration not stated) | 27 | <47 | <80 |  |  | 
9 | CCCCCCCCCCCCCCCCNc1ccc(C(=O)OCC(COC(C)=O)OC(C)=O)cc1 (configuration not stated) | 22 | <40 | <66 |  |  | 
10 | CCCCCCCCCCCCCCCCNc1ccc(C(=O)OCC(COC(=O)CCCCCCCCCCCCCCC)OC(=O)CCCCCCCCCCCCCCC)cc1 (configuration not stated) | 4 | 75 | <80 |  |  | 
11 | CCCCCCCCCCCCCCCCNc1ccc(C(=O)OC)cn1 |  |  | 114 |  | 108 | 
12 | CCCCCCCCCCCCCCCCN(C(C)=O)c1ccc(C(=O)OCC(O)COC(C)=O)cc1 (configuration not stated) | 4 | 113 | 97 |  |  | 
13 | CCCCCCCCCCCCCCCCN(CCCCCCCCCCCCCCCC)c1ccc(CCC(=O)OCC)cc1 | 28 | 84 | 94 |  |  | 
14 | CCCCCCCCCCCCCCCCNc1ccc(C(=O)OCC2COC(C)(C)O2)cc1 (configuration not stated) | 0 | <68 | 86 |  |  | 
15 | CCCCCCCCCCCCCCCCN(C(=O)C(F)(F)F)c1ccc(C(=O)Nc2ccc(C(=O)OCC)cc2)cc1 | < 25 | <69 | 95 |  |  | 
16 | CCCCCCCCCCCCCCCCNc1ccc(C(=O)OCC(COC(=O)c2ccc(NCCCCCCCCCCCCCCCC)cc2)OC(C)=O)cc1 | 2 | <63 | 89 |  |  | 
17 | CCCCCCCCCCCCCCCCNc1ccc(SCC(=O)OCC)cc1 | 13 | 126 | 99 |  |  | 
18 | CCCCCCCCCCCCCCCCNc1ccc(C(=O)N2CCCCC2)cc1 | < 55 | <61 | 83 |  |  | 
19 | CCCCCCCCCCCCCCCCN(CCCCCCCCCCCCCCCC)c1ccc(CCCC(=O)OCC)cc1 | 18 | 90 | 103 |  |  | 
20 | CCCCCCCCCCCCCCCCN(C(=O)C(F)(F)F)c1ccc(C(=O)N2CCCCCC2)cc1 | < 75 | <66 | 95 |  |  | 
